According to ChEMBL document CHEMBL1145927 (J Med Chem, 2003):

Tests used:
[1] = molecular target: T1, Prostaglandin G/H synthase 1 (Homo sapiens, UniProt P23219); experiment: In vitro average percent inhibition of human prostaglandin G/H synthase 1 (COX-1) at a concentration of 100 uM
Procedure, shortened: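 Supplied recombinant human COX-1 (5 units) preincubated 2 min at 25 °C in 0.1 M Tris-HCl pH 8.0 with 5 mM EDTA, 2 mM phenol and heme; compound or DMSO added, 20 min at 25 °C; started with 10 mM arachidonic acid stock, 2 min at 37 °C; stopped with HCl, SnCl2 reduction; prostaglandins by EIA; percent inhibition versus solvent control.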

[2] = molecular target: T1, Prostaglandin G/H synthase 1; conditions: at 100 µM
[3] = molecular target: T2, Prostaglandin G/H synthase 2 (Homo sapiens) (UniProt P35354); conditions: at 1 µM
T2 sequence (whole entry): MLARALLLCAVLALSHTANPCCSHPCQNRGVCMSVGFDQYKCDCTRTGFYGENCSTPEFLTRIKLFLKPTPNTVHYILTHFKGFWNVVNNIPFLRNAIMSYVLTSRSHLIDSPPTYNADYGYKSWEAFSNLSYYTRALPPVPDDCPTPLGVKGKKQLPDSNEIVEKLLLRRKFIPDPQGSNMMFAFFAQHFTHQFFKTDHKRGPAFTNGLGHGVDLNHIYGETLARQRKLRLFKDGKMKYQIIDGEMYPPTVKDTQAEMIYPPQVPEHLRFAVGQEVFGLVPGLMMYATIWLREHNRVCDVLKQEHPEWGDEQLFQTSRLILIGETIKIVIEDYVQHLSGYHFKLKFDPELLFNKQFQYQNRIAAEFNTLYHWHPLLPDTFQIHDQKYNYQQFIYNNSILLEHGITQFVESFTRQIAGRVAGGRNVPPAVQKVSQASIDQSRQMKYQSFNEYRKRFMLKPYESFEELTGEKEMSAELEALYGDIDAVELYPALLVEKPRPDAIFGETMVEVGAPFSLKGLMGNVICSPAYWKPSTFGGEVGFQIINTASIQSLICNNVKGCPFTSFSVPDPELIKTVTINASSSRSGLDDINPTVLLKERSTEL

[4] = molecular target: T2, Prostaglandin G/H synthase 2 (Homo sapiens); conditions: at 10 µM

T1 sequence (P23219 whole entry): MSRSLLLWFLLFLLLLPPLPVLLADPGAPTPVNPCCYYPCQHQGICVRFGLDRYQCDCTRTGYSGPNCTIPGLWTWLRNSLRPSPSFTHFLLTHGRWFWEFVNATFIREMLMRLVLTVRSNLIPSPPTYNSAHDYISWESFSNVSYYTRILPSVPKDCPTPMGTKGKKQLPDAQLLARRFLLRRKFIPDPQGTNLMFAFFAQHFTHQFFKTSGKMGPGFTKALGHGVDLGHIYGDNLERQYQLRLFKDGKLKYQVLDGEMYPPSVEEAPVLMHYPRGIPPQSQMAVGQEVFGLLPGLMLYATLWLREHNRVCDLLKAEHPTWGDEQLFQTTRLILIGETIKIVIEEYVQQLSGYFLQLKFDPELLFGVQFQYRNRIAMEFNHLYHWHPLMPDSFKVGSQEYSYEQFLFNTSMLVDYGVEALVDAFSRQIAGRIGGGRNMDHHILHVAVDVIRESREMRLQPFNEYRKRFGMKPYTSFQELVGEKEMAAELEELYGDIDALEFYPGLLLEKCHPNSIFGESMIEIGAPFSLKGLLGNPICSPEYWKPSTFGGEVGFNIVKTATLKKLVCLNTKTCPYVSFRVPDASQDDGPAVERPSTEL

Row | Structure (SMILES) | inhibition [1] [%] | inhibition [2] [%] | inhibition [3] [%] | inhibition [4] [%]
1 | O=S(=O)(CF)c1ccc(-c2cc3c(cc2Cc2ccccc2)OCO3)cc1 | – | 50 | 25 | 50
2 | CS(=O)(=O)c1ccc(-c2cc3c(cc2C(=O)c2ccccc2F)OCO3)cc1 | 70 | – | – | –
3 | CS(=O)(=O)c1ccc(-c2cc3c(cc2C(=O)c2cc(F)cc(F)c2)OCO3)cc1 | 50 | – | – | –
4 | Cc1ccc(F)c(Cc2cc3c(cc2-c2ccc(S(C)(=O)=O)cc2)OCO3)c1 | 40 | – | – | –
5 | COc1cccc(C(=O)c2cc3c(cc2-c2ccc(S(C)(=O)=O)cc2)OCO3)c1 | 95 | – | – | –
6 | CS(=O)(=O)c1ccc(-c2cc3c(cc2C(=O)c2cccc(Cl)c2)OCO3)cc1 | 90 | – | – | –
7 | CS(=O)(=O)c1ccc(-c2cc3c(cc2C(O)c2ccccc2)OCO3)cc1 (centres undefined) | – | 0 | 0 | 0
8 | Cc1cccnc1C(=O)c1cc2c(cc1-c1ccc(S(C)(=O)=O)cc1)OCO2 | – | 0 | 0 | 10
9 | Cc1ccc(C(=O)c2cc3c(cc2-c2ccc(S(C)(=O)=O)cc2)OCO3)cc1 | 60 | – | – | –
10 | Cc1ccc(F)c(C(=O)c2cc3c(cc2-c2ccc(S(C)(=O)=O)cc2)OCO3)c1 | 90 | – | – | –
11 | CS(=O)(=O)c1ccc(-c2cc3c(cc2C(=O)c2cccnc2)OCO3)cc1 | – | 20 | 0 | 20
12 | CS(=O)(=O)c1ccc(-c2cc3c(cc2C(=O)c2ccc(F)cc2)OCO3)cc1 | 95 | – | – | –
13 | COc1cccc(Cc2cc3c(cc2-c2ccc(S(C)(=O)=O)cc2)OCO3)c1 | 35 | – | – | –

Next, values leading:

Row | inhibition [1] [%] | inhibition [2] [%] | inhibition [3] [%] | inhibition [4] [%] | Structure (SMILES)
14 | 10 | – | – | – | Cc1cccc(Cc2cc3c(cc2-c2ccc(S(C)(=O)=O)cc2)OCO3)c1
15 | 25 | – | – | – | CS(=O)(=O)c1ccc(-c2cc3c(cc2Cc2cccc(F)c2)OCO3)cc1
16 | – | 0 | 0 | 30 | CS(=O)(=O)c1ccc(-c2cc3c(cc2CN2CCCCC2)OCO3)cc1
17 | 55 | – | – | – | CS(=O)(=O)c1ccc(-c2cc3c(cc2C(=O)C2CCCCC2)OCO3)cc1
18 | – | 10 | 35 | 10 | CS(=O)(=O)c1ccc(-c2cc3c(cc2C(=O)N2CCOCC2)OCO3)cc1
19 | – | 0 | 10 | 25 | CS(=O)(=O)c1ccc(-c2cc3c(cc2CN2CCC(O)CC2)OCO3)cc1
20 | 50 | 0 | 100 | 100 | CS(=O)(=O)c1ccc(-c2cc3c(cc2CC2CCCCC2)OCO3)cc1
21 | – | 0 | 25 | 30 | CS(=O)(=O)c1ccc(-c2cc3c(cc2CN2CCCCC2CO)OCO3)cc1 (centres undefined)
22 | – | 0 | 20 | 20 | CCOC(=O)C1CCN(Cc2cc3c(cc2-c2ccc(S(C)(=O)=O)cc2)OCO3)CC1
23 | – | 10 | 40 | 40 | CCOC(=O)C1CCCN(Cc2cc3c(cc2-c2ccc(S(C)(=O)=O)cc2)OCO3)C1 (centres undefined)
24 | – | 15 | 20 | 40 | CS(=O)(=O)c1ccc(-c2cc3c(cc2C(=O)N2CCCCC2)OCO3)cc1
25 | 65 | – | – | – | CS(=O)(=O)c1ccc(-c2cc3c(cc2Cc2cccc(Cl)c2)OCO3)cc1
26 | – | 0 | 20 | 30 | CS(=O)(=O)c1ccc(-c2cc3c(cc2CN2CCCC(CO)C2)OCO3)cc1 (centres undefined)
27 | – | 15 | 20 | 15 | CN1CCN(C(=O)c2cc3c(cc2-c2ccc(S(C)(=O)=O)cc2)OCO3)CC1
28 | 50 | 70 | 20 | 90 | CS(=O)(=O)c1ccc(-c2cc3c(cc2CN2CCCCC2=O)OCO3)cc1
29 | – | 0 | 0 | 20 | CS(=O)(=O)c1ccc(-c2cc3c(cc2C(=O)N2CCCC2)OCO3)cc1
30 | 75 | – | – | – | CS(=O)(=O)c1ccc(-c2cc3c(cc2Cc2ccccc2F)OCO3)cc1
